In ChEMBL document CHEMBL1132202, “2-Amino-3-substituted-6-[(E)-1-phenyl-2-(N-methylcarbamoyl)vinyl]imid azo[1,2-a]pyridines as a novel class of inhibitors of human rhinovirus: stereospecific synthesis and antiviral activity” (J Med Chem, 1999):
Values after ≈ are worked out from the molar mass of the structure shown.

Experiments:
[1] = Compound was measured for inhibition on Human Rhinovirus-14 by using PRA assay (Antiviral activity); type: functional, Human rhinovirus sp.
Summary of the method: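 H-HeLa cells grown in 60-mm dishes at 37 °C in MEM with 10% newborn calf serum and 1% nonessential amino acids. Overlay contained varied compound concentrations. Incubated 35 °C for 48 h, fixed with 10% formalin, stained with 0.5% crystal violet, plaques counted. Duplicate wells averaged vs DMSO controls. IC50 (50% plaque inhibition) by Reed-Muench from linear region of the curve.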

[2] = Ratio of TC50 value to the IC50 value measured on rhinovirus-14 by using CPE/XTT assay.; type: functional
Summary of the method: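 Cytopathic-effect assay run per an earlier method, except that surviving host cells were quantified by XTT reduction instead of crystal violet staining. General cellular toxicity was taken as TC50, and the ratio was TC50 divided by IC50. No-drug controls received 0.1% DMSO.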

[3] = Compound was measured for inhibition on Human Rhinovirus-14 by using CPE/XTT assay (Antiviral activity); type: functional, Human rhinovirus sp.
Summary of the method: (§1)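 CPE assay run per an earlier protocol, except that surviving host cells were quantified with XTT as substrate rather than crystal violet staining. The same assay gave the cellular toxicity TC50. Control samples without drug received 0.1% DMSO.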

[4] = Compound was evaluated for cellular toxicity in on Human Rhinovirus-14 by using CPE/XTT assay (cytopathic effect assay); settings: human rhinovirus sp.; read-out: TC50 (the source's name); summary of the method: as §1

SMILES	IC50 [1] [µg/mL]	TC50/IC50 [2]	IC50 [3] [µg/mL]	CC50 [4] [µg/mL]
CNC(=O)/C=C(\c1ccccc1)c1ccc2nc(N)c(I)n2c1	> 3.2	–	–	–
CNC(=O)/C=C(\c1ccccc1)c1ccc2nc(N)c(-c3ccc(F)cc3C(F)(F)F)n2c1	0.44 (≈ 0.968 µM)	>21	0.48 (≈ 1.06 µM)	> 10
CNC(=O)/C=C(\c1ccccc1)c1ccc2nc(N)c(S(=O)(=O)C(C)C)n2c1	0.64 (≈ 1.61 µM)	–	–	–
CNC(=O)/C=C(\c1ccccc1)c1ccc2nc(N)c(-c3ccc(F)c(F)c3F)n2c1	0.17 (≈ 0.402 µM)	33	0.21 (≈ 0.497 µM)	6.98 (≈ 16.5 µM)
CNC(=O)/C=C(\c1ccccc1)c1ccc2nc(N)c(-c3ccccc3)n2c1	0.27 (≈ 0.733 µM)	17	0.3 (≈ 0.814 µM)	5.03 (≈ 13.7 µM)
CNC(=O)/C=C(\c1ccccc1)c1ccc2nc(N)cn2c1	> 10	–	–	–
CNC(=O)/C=C(\c1ccccc1)c1ccc2nc(N)c(-c3cc(F)ccc3F)n2c1	0.18 (≈ 0.445 µM)	30	0.16 (≈ 0.396 µM)	4.87 (≈ 12 µM)
CNC(=O)/C=C(\c1ccccc1)c1ccc2nc(N)c(SC(C)C)n2c1	0.17 (≈ 0.464 µM)	48	0.21 (≈ 0.573 µM)	10 (≈ 27.3 µM)
